The source made the active and inactive calls. No cut-off for these calls is given here.
Assays:
HL-60 [1] = assay: Induction of reactive oxygen species in human HL60 cells at 10 uM measured after 48 hrs by H2DCFDA dye-based flow cytometric analysis (reference value: 0.4%); format: functional
MOLT-4 [2] = assay: Induction of mitochondrial membrane potential loss in human MOLT4 cells assessed as intact mitochondrial membrane potential at 1 uM measured after 48 hrs by Rh123 dye-based flow cytometric analysis (reference value: 90.4%); format: functional
Procedure, shortened: (§1)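 Cells seeded in 6-well plates 2-4 h, then 48 h with compound; Rh-123 1 µM added for the final half hour; cells centrifuged, washed twice in PBS, resuspended in PBS, and Ψm loss quantified by flow cytometry as percentage of cells.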

[3] = Cytotoxicity against human FR2 cells assessed as growth inhibition after 48 hrs by MTT assay; format: ADME, cell-based; conditions: FR2, 48 h
MOLT-4 [4] = assay: Induction of mitochondrial membrane potential loss in human MOLT4 cells at 1 uM measured after 48 hrs by Rh123 dye-based flow cytometric analysis (reference value: 9.6%); format: functional; procedure, shortened: as §1
HL-60 [5] = assay: Cytotoxicity against human HL60 cells assessed as growth inhibition after 48 hrs by MTT assay; format: functional, cell-based; conditions: HL-60, 48 h
THP-1 [6] = assay: Cytotoxicity against human THP1 cells assessed as growth inhibition at 10 uM after 48 hrs by MTT assay; format: functional; conditions: THP-1, 48 h, read-out: GI
Procedure, shortened: (§2)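 MTT assay, 48 h exposure; adherent lines seeded 12 h and suspension lines 4 h before compound. Media: RPMI-1640/10% FCS (THP-1, HL-60, Colo-205, Caco-2, A549), DMEM/10% FCS (A549, MIAPaCa-2, MCF-7). MTT 4 h, formazan dissolved in DMSO, absorbance 570 nm. Mean ± S.D of three experiments in triplicate; SAHA 5 µM reference.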

HL-60 [7] = assay: Induction of reactive oxygen species in human HL60 cells at 5 uM measured after 48 hrs by H2DCFDA dye-based flow cytometric analysis (reference value: 0.4%); format: functional
MOLT-4 [8] = assay: Induction of mitochondrial membrane potential loss in human MOLT4 cells assessed as intact mitochondrial membrane potential at 5 uM measured after 48 hrs by Rh123 dye-based flow cytometric analysis (reference value: 90.4%); format: functional; procedure, shortened: as §1
Homo sapiens [9] = species on record: Homo sapiens; assay: Inhibition of HDAC in human MOLT4 cells assessed as increase in acetylated H3K18 levels after 48 hrs by Western blot analysis; format: cell-based
Procedure, shortened: (§3)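 Cells seeded 2-4 h, treated 48 h with graded compound concentrations (SAHA control); histones acid-extracted (HEPES pH 9 buffer, 0.2 N HCl, 1 h on ice), Bradford-normalised, resolved on 18% SDS gels, blotted to PVDF, probed for acetyl-H3K18 and acetyl-H4K5 with H3 and β-actin loading controls; ECL detection.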

THP-1 [10] = assay: Antimigratory activity in human THP1 cells at 0.125 uM after 48 hrs by wound healing assay; format: functional, cell-based
Procedure, shortened: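 THP-1 cells seeded at high density, attached overnight; monolayer scratched with a pipette tip, debris removed by PBS washes, then test compound added after wounding. Incubated 48 h under standard culture conditions (37°C, 5% CO2); wound images taken at various intervals from time zero.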

MOLT-4 [11] = assay: Induction of mitochondrial membrane potential loss in human MOLT4 cells at 10 uM measured after 48 hrs by Rh123 dye-based flow cytometric analysis (reference value: 9.6%); format: functional; procedure, shortened: as §1
HL-60 [12] = assay: Induction of mitochondrial membrane potential loss in human HL60 cells assessed as intact mitochondrial membrane potential at 10 uM measured after 48 hrs by Rh123 dye-based flow cytometric analysis (reference value: 91.3%); format: functional; procedure, shortened: as §1
MOLT-4 [13] = assay: Induction of reactive oxygen species in human MOLT4 cells at 1 uM measured after 48 hrs by H2DCFDA dye-based flow cytometric analysis (reference value: 1.1%); format: functional
Homo sapiens [14] = species on record: Homo sapiens; assay: Inhibition of HDAC in human HL60 cells assessed as increase in acetylated H4K5 levels after 48 hrs by Western blot analysis; format: cell-based; procedure, shortened: as §3
MOLT-4 [15] = assay: Induction of reactive oxygen species in human MOLT4 cells at 0.125 uM measured after 48 hrs by H2DCFDA dye-based flow cytometric analysis (reference value: 1.1%); format: functional
Homo sapiens [16] = species on record: Homo sapiens; assay: Inhibition of HDAC in human MOLT4 cells assessed as increase in acetylated H4K5 levels after 48 hrs by Western blot analysis; format: cell-based; procedure, shortened: as §3
Histone deacetylase 11 = Histone deacetylase 11 (Homo sapiens, UniProt Q96DB2); assay: Inhibition of HDAC 11 in human HeLa nuclear extract using fluorogenic HDAC class 2A substrate measured after 60 mins by fluorometric analysis
PC-3 = assay: Cytotoxicity against human PC3 cells assessed as growth inhibition at 10 uM after 48 hrs by MTT assay; format: functional; conditions: PC-3, 48 h, read-out: GI
HL-60 [17] = assay: Induction of autophagy in human HL60 cells assessed as acidic vacuole formation in cytoplasm at 10 uM after 48 hrs by acridine orange dye-based fluorescent microscopic analysis; format: functional, cell-based
Procedure, shortened: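 Cells treated 48 h with a range of compound concentrations, SAHA 1.0 µM as positive control; acridine orange 1 µg/ml added 15 min before end at 37°C; cells washed in PBS and acidic vacuoles viewed by fluorescence microscopy.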

MOLT-4 [18] = assay: Induction of reactive oxygen species in human MOLT4 cells at 5 uM measured after 48 hrs by H2DCFDA dye-based flow cytometric analysis (reference value: 1.1%); format: functional
Histone deacetylase 3 = Histone deacetylase 3 (Homo sapiens, UniProt O15379); assay: Inhibition of HDAC 3 in human HeLa nuclear extract using HDAC substrate-3 measured after 60 mins by fluorometric analysis
Histone deacetylase 4 = Histone deacetylase 4 (Homo sapiens, UniProt P56524); assay: Inhibition of HDAC 4 in human HeLa nuclear extract using fluorogenic HDAC class 2A substrate measured after 60 mins by fluorometric analysis
MOLT-4 [19] = assay: Induction of mitochondrial membrane potential loss in human MOLT4 cells assessed as intact mitochondrial membrane potential at 0.125 uM measured after 48 hrs by Rh123 dye-based flow cytometric analysis (reference value: 90.4%); format: functional; procedure, shortened: as §1
MOLT-4 [20] = assay: Induction of mitochondrial membrane potential loss in human MOLT4 cells at 5 uM measured after 48 hrs by Rh123 dye-based flow cytometric analysis (reference value: 9.6%); format: functional; procedure, shortened: as §1
HL-60 [21] = assay: Induction of mitochondrial membrane potential loss in human HL60 cells assessed as intact mitochondrial membrane potential at 1 uM measured after 48 hrs by Rh123 dye-based flow cytometric analysis (reference value: 91.3%); format: functional; procedure, shortened: as §1
[22] = target: Polyamine deacetylase HDAC10 (Homo sapiens, UniProt Q969S8); assay: Inhibition of HDAC 10 in human HeLa nuclear extract measured after 60 mins by fluorometric analysis
HL-60 [23] = assay: Induction of mitochondrial membrane potential loss in human HL60 cells at 1 uM measured after 48 hrs by Rh123 dye-based flow cytometric analysis (reference value: 5.6%); format: functional; procedure, shortened: as §1
HL-60 [24] = assay: Induction of mitochondrial membrane potential loss in human HL60 cells at 5 uM measured after 48 hrs by Rh123 dye-based flow cytometric analysis (reference value: 5.6%); format: functional; procedure, shortened: as §1
COLO 205 = assay: Cytotoxicity against human COLO205 cells assessed as growth inhibition at 10 uM after 48 hrs by MTT assay; format: functional; conditions: COLO 205, 48 h, read-out: GI; procedure, shortened: as §2
THP-1 [25] = assay: Cytotoxicity against human THP1 cells assessed as growth inhibition after 48 hrs by MTT assay; format: functional, cell-based; conditions: THP-1, 48 h

Histone deacetylase 4, sequence (P56524 whole entry): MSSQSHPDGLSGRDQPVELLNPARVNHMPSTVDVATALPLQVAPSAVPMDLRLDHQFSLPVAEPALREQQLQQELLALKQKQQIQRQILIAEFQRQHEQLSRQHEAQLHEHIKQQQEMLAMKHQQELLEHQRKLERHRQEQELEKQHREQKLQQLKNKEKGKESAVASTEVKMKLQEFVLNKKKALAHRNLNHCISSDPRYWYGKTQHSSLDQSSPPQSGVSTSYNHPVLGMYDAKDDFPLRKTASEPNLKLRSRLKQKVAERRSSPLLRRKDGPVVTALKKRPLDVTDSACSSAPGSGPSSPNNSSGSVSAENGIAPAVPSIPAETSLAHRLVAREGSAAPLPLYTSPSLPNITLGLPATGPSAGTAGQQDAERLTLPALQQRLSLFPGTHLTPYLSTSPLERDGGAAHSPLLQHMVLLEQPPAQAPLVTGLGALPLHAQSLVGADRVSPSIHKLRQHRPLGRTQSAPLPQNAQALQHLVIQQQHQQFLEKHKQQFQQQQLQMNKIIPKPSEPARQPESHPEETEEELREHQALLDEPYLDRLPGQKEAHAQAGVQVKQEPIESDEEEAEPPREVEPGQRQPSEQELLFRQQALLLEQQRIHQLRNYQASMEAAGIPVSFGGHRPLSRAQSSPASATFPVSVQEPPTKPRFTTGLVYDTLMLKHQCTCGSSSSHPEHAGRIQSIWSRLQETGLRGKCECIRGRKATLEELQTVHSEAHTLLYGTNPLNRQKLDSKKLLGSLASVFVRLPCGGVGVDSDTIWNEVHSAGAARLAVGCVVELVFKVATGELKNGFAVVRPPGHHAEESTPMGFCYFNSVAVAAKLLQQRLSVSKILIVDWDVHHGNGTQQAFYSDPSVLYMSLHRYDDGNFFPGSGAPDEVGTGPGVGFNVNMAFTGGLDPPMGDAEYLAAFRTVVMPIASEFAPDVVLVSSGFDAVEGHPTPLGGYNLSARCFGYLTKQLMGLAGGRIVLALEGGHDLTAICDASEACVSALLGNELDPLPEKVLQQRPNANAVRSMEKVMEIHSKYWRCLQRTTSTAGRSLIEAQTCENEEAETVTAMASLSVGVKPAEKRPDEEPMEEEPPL
Polyamine deacetylase HDAC10, sequence (Q969S8 whole entry): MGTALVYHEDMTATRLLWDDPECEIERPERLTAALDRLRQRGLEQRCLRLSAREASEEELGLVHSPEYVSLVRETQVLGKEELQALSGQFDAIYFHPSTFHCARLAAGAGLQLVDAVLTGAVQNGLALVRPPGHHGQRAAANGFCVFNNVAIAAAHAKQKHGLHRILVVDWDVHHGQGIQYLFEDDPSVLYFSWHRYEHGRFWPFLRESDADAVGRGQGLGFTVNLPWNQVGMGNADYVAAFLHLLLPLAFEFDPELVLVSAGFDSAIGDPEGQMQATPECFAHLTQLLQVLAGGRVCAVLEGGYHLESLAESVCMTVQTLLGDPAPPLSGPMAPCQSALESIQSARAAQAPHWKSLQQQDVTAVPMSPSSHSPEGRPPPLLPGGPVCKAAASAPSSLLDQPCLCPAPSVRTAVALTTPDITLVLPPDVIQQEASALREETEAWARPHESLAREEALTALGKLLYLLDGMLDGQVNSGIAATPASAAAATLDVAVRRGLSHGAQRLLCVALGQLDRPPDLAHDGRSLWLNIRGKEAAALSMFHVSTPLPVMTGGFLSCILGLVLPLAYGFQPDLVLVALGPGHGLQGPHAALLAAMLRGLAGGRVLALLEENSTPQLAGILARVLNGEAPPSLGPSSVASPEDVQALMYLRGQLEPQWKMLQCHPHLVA
Histone deacetylase 11, sequence (Q96DB2 whole entry): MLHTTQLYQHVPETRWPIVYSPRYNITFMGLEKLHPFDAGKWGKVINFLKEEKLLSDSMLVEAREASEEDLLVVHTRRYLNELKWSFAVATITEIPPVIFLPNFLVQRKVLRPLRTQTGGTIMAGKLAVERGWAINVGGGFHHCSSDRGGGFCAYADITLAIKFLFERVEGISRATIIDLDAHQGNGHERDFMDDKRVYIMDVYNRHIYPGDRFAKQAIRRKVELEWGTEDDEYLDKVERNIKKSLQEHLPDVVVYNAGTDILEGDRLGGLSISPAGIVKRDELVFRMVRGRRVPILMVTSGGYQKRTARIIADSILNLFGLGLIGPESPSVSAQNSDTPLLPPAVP
Histone deacetylase 3, sequence (O15379 whole entry): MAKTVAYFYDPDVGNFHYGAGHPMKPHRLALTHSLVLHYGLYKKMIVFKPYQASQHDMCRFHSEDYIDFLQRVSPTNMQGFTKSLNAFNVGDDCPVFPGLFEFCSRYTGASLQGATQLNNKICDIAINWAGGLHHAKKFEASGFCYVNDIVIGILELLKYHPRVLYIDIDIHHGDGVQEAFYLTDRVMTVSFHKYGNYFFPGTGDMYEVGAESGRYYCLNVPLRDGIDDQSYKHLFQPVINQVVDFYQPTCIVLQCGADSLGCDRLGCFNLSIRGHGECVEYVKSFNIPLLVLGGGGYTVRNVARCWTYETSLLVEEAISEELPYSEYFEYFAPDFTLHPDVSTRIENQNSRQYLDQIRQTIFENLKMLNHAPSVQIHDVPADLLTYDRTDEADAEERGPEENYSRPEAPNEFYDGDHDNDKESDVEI

## O=C(CCCCCCC(=O)Nc1ccccc1CN1CC[C@H](O)C1)NO
HL-60 [1]
  Activity: 0.1%
MOLT-4 [2]
  Activity: 95.1%
[3]
  IC50: 23 µM
MOLT-4 [4]
  Activity: 4.9%
HL-60 [5]
  IC50: 1 µM
THP-1 [6]
  inhibition of growth at 10 µM: 94%
HL-60 [7]
  Activity: 0%
MOLT-4 [8]
  Activity: 42.5%
Homo sapiens [9]
  inhibition: Dose-dependent effect
THP-1 [10]
  Activity: Active
MOLT-4 [11]
  Activity: 67.5%
HL-60 [12]
  Activity: 54.7%
MOLT-4 [13]
  Activity: 1.1%
Homo sapiens [14]
  inhibition: Dose-dependent effect
MOLT-4 [15]
  Activity: 1.3%
Homo sapiens [16]
  inhibition: Dose-dependent effect
Histone deacetylase 11
  IC50: > 10 µM
PC-3
  inhibition of growth at 10 µM: 29%
HL-60 [17]
  Activity: Active
MOLT-4 [18]
  Activity: 1.9%
Histone deacetylase 3
  IC50: 0.368 µM
Histone deacetylase 4
  IC50: 7.12 µM
MOLT-4 [19]
  Activity: 97.6%
MOLT-4 [20]
  Activity: 57.5%
HL-60 [21]
  Activity: 90.4%
[22]
  IC50: > 10 µM
HL-60 [23]
  Activity: 6.2%
HL-60 [24]
  Activity: 12.1%
COLO 205
  inhibition of growth at 10 µM: 92%
THP-1 [25]
  IC50: 1.3 µM

— ChEMBL document CHEMBL4049428, “Exploring Derivatives of Quinazoline Alkaloid l-Vasicine as Cap Groups in the Design and Biological Mechanistic Evaluation of Novel Antitumor Histone Deacetylase Inhibitors” (J Med Chem, 2017)
